Source: ChEMBL document CHEMBL2407047, “Molecular design, synthesis and biological evaluation of 1,4-dihydro-4-oxoquinoline ribonucleosides as TcGAPDH inhibitors with trypanocidal activity” (Bioorg Med Chem Lett, 2013)

Assays:
[1] = test system: Saccharomyces cerevisiae; experiment: Cytotoxicity against Saccharomyces cerevisiae by FUN-1 fluorescence assay; assay type: organism-based; conditions: in vivo
How it was run: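 Log-phase S. cerevisiae (CBMAI 0194) was grown in LB with 2% glucose and 10 mmol L⁻¹ acetate buffer, pH 5, at 37 °C. Cells were resuspended in NaHEPES pH 7.2 at 10⁷ cells mL⁻¹ and stained with FUN-1 (working solution 200 µmol L⁻¹) for 30 min, with or without compound, in 0.6% DMSO. Fluorescence (excitation 485 nm; emission 530/620 nm) was read every 10 min for 1 h at 37 °C. Viability was taken from the red/green ratio.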

[2] = molecular target: T1, Glyceraldehyde-3-phosphate dehydrogenase, glycosomal (Trypanosoma cruzi, UniProt P22513); experiment: Competitive inhibition of Trypanosoma cruzi glycosomal GAPDH NAD+ binding site by ITC method; conditions: read-out: Ki(app)
T1 sequence (P22513 whole entry): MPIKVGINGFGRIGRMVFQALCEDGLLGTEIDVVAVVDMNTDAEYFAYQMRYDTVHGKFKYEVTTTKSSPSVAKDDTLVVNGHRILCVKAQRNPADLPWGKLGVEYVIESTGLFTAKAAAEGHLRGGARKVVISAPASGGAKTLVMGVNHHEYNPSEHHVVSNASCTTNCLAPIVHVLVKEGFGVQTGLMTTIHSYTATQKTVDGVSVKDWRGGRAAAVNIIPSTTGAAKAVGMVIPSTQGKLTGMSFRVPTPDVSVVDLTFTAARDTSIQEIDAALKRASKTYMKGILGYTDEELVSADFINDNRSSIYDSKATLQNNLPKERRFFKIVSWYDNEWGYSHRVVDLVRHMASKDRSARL
How it was run: (§1)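 Enzyme assays were run by isothermal titration calorimetry (ITC), probing the GAPDH NAD+ cosubstrate site and the active site. Affinity is reported as apparent Ki. Mode of inhibition was judged from how NAD+ and G3P KM and Vmax respond. Kinetic models were compared by second-order Akaike's information criterion.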

[3] = molecular target: T1, Glyceraldehyde-3-phosphate dehydrogenase, glycosomal; experiment: Non-competitive inhibition of Trypanosoma cruzi glycosomal GAPDH active site by ITC method; conditions: read-out: Ki(app); how it was run: as §1
[4] = Selectivity index, ratio of C57BL/6 mouse spleen cells to trypomastigotes forms of Trypanosoma cruzi Tulahuen infected in monkey LLC-MK2 cells; assay type: toxicity, cell-based; conditions: read-out: Selectivity Index
[5] = Cytotoxicity against C57BL/6 mouse spleen cells after 24 hrs using propidium iodide by flow cytometry; assay type: cell-based
How it was run: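 Spleen cells were isolated from C57BL/6 mice by mechanical dissociation. They were incubated with compound at 5·10⁶ cells mL⁻¹ for 24 h at 37 °C under 5% CO2, then stained with 10 µg mL⁻¹ propidium iodide and analysed by flow cytometry. Two experiments were run in duplicate; mean plus standard deviation is reported.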

[6] = test system: Trypanosoma cruzi; experiment: Trypanocidal activity against trypomastigotes forms of Trypanosoma cruzi Tulahuen infected in monkey LLC-MK2 cells after 24 hrs by beta-galactosidase reporter assay; assay type: functional
[7] = molecular target: T1, Glyceraldehyde-3-phosphate dehydrogenase, glycosomal; experiment: Inhibition of Trypanosoma cruzi glycosomal GAPDH; how it was run: as §1

O=C(O)c1cn([C@@H]2O[C@H](CO)[C@@H](O)[C@H]2O)c2ccc(Br)cc2c1=O
Activity [1]: Toxic
Ki [2]: 29.5 µM

COc1ccc2c(=O)c(C(=O)O)cn([C@@H]3O[C@H](CO)[C@@H](O)[C@H]3O)c2c1
Activity [1]: Toxic
Ki [3]: 105 µM
Ki [2]: 59.5 µM

O=C(O)c1cn([C@@H]2O[C@H](CO)[C@@H](O)[C@H]2O)c2cc(Br)ccc2c1=O
selectivity ratio [4]: > 27
Activity [5]: > 500 µmol/L
Ki [3]: 151 µM
Activity [6]: 18 µmol/L
Ki [2]: 16 µM

CCOC(=O)c1cn([C@@H]2O[C@H](COC(=O)c3ccccc3)[C@@H](OC(=O)c3ccccc3)[C@H]2OC(=O)c2ccccc2)c2ccc(Cl)cc2c1=O
IC50 [7]: 40.7 µM

Cc1ccc2c(=O)c(C(=O)O)cn([C@@H]3O[C@H](CO)[C@@H](O)[C@H]3O)c2c1
Ki [2]: 17.1 µM

COc1ccc2c(c1)c(=O)c(C(=O)O)cn2[C@@H]1O[C@H](CO)[C@@H](O)[C@H]1O
selectivity ratio [4]: 1
Activity [5]: > 500 µmol/L
Ki [3]: 305 µM
Activity [6]: >500 µmol/L
Ki [2]: 18.7 µM

O=C(O)c1cn([C@@H]2O[C@H](CO)[C@@H](O)[C@H]2O)c2ccc(Cl)cc2c1=O
Ki [2]: 32.3 µM

O=C(Cn1ccnc1[N+](=O)[O-])NCc1ccccc1 [BENZNIDAZOLE]
selectivity ratio [4]: > 26
Activity [5]: > 500 µmol/L
Activity [6]: 19 µmol/L

Cc1ccc2c(c1)c(=O)c(C(=O)O)cn2[C@@H]1O[C@H](CO)[C@@H](O)[C@H]1O
Ki [2]: 57.6 µM
